Measured values taken from ChEMBL document CHEMBL1124358, “Synthesis and pharmacological evaluation of CNS activities of [1,2,3]triazolo[4,5-b][1,5]-, imidazolo[4,5-b][1,5]-, and pyrido[2,3-b][1,5]benzodiazepines. 10-Piperazinyl-4H-1,2,3-triazolo[4,5-b][1,5]benzodiazepines with neuroleptic activity” (J Med Chem, 1989).

How the values were obtained:
D(2) dopamine receptor [1] = target: T1, D(2) dopamine receptor (Bos taurus, UniProt P20288); experiment: Inhibitory activity against dopamine receptor D2 in calf caudate tissue using [3H]spiperone
T1 sequence (P20288 whole entry): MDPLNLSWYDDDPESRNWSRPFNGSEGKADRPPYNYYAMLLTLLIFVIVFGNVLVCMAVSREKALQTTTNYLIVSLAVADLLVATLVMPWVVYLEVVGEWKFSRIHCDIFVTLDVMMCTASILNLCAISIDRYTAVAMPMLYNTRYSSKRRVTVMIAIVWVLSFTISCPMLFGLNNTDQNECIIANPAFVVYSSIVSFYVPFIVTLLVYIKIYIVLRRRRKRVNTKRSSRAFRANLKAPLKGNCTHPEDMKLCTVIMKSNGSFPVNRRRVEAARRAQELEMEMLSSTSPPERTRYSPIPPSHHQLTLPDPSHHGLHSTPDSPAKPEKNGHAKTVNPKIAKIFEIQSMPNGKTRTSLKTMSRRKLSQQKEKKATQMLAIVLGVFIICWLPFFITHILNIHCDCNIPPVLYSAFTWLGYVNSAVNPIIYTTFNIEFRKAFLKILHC

Mus musculus [2] = experiment: Effective dose required to evoke catalepsy in mouse when administered perorally; type: functional
Summary of the method: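 CFW mice (21–23 g), groups of three, oral dosing in water or 0.5% carboxymethylcellulose. Scored at 0.25, 2.5 and 5.0 h for holding one hind limb on a 2 cm rubber bung and staying on a vertical grid. EDmin is the dose below which no catalepsy occurred at any time.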

Mus musculus [3] = experiment: Effective dose required to produce hypothermia in mouse when administered peroral; type: functional
Summary of the method: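 Rectal temperature recorded in groups of three CFW mice (21–23 g) at 0.25, 2.5 and 5.0 h after oral compound (water or 0.5% carboxymethylcellulose). Changes in group mean temperature from the initial mean were summed over the three times. Hypothermia was taken as a summed mean fall >4 °C.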

[4] = target: Muscarinic acetylcholine receptor; experiment: Inhibitory activity against muscarinic cholinergic receptors in male olac rat brain, using [3H]QNB as the radioligand
Rattus norvegicus [5] = experiment: Effective dose against muscular incoordination in rats determined by rotarod test when administered peroral; type: functional
Summary of the method: (§1)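 Male Olac Wistar rats (140–150 g), fed and watered ad libitum, in groups of five, dosed orally (water solution or 0.5% carboxymethylcellulose suspension). Tested at 1 and 2 h on a horizontal rod rotating at 2 rpm, 32 mm diameter, with a 30 s cutoff.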

Rattus norvegicus [6] = species: Rattus norvegicus; experiment: Inhibition of conditioned avoidance response in rats, peroral dose; type: functional
D(2) dopamine receptor [7] = target: T1, D(2) dopamine receptor; experiment: Inhibitory activity against Dopamine receptor D2 in calf caudate tissue, using [3H]spiperone as the radioligand
[8] = target: Muscarinic acetylcholine receptor; experiment: Inhibitory activity against Muscarinic acetylcholine receptor in male olac rat brain, using [3H]-QNB as the radioligand
Rattus norvegicus [9] = experiment: Effective dose against muscular incoordination in rats determined by rotarod test when administered perorally; type: functional; summary of the method: as §1
D(2) dopamine receptor [10] = target: T1, D(2) dopamine receptor; experiment: Inhibitory activity Dopamine receptor D2 in calf caudate tissue, using [3H]spiperone as the radioligand
Rattus norvegicus [11] = experiment: Effective dose against muscular in coordination in rats determined by rotarod test when administered peroral; type: functional
Summary of the method: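 Male Olac Wistar rats (140–150 g), fed and watered ad libitum, groups of five; compound in distilled water or 0.5% carboxymethylcellulose given orally. Tested at 1 and 2 h on horizontal rod rotating at 2 rpm (32 mm diameter), time on rod recorded up to 30 s.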

Compound	IC50 (D(2) dopamine receptor [1]) [nM]	EDmin (Mus musculus [2]) [mg/kg]	EDmin (Mus musculus [3]) [mg/kg]	IC50 [4] [nM]	EDmin (Rattus norvegicus [5]) [mg/kg]	EDmin (Rattus norvegicus [6]) [mg/kg]	IC50 (D(2) dopamine receptor [7]) [nM]	IC50 [8] [nM]	EDmin (Rattus norvegicus [9]) [mg/kg]	IC50 (D(2) dopamine receptor [10]) [nM]	EDmin (Rattus norvegicus [11]) [mg/kg]
CN1CCN(C2=Nc3cc(F)ccc3Nc3c2ncn3C2CCCCC2)CC1	> 10000	>400	200	> 100000	>50	>50	–	–	–	–	–
CN1CCN(C2=Nc3cc(F)ccc3Nc3nn(C)nc32)CC1	–	25	12.5	–	–	5	840	> 1000	20	–	–
CN1CCN(C2=Nc3cc(Cl)c(Cl)cc3Nc3nn(C)nc32)CC1	–	100	50	–	>50	>20	2300	> 1000	–	–	–
Cc1nc2c(n1C)C(N1CCN(C)CC1)=Nc1cc(F)ccc1N2	> 10000	>200	50	> 1000	>50	>50	–	–	–	–	–
CN1CCN(C2=Nc3ccccc3Nc3c2nnn3C)CC1	–	–	–	–	–	>50	> 10000	–	–	–	–
CN1CCN(C2=Nc3cc(Br)ccc3Nc3nn(C)nc32)CC1	–	12.5	12.5	–	5	5	–	4000	–	300	–
CCn1cnc2c1Nc1ccc(F)cc1N=C2N1CCN(C)CC1	> 10000	>200	>200	61000	>50	>50	–	–	–	–	–
CN1CCN(C2=Nc3ccccc3Nc3ncccc32)CC1	–	–	100	–	–	–	> 10000	–	–	–	–
CCn1nc2c(n1)C(N1CCN(C)CC1)=Nc1cc(F)ccc1N2	180	12.5	12.5	> 1000	10	5	–	–	–	–	–
CN1CCN(C2=Nc3cc(C(F)(F)F)ccc3Nc3nn(C)nc32)CC1	–	50	50	–	25	>25	1100	> 1000	–	–	–
CN1CCN(C2=Nc3cc(F)ccc3Nc3c2ncn3C)CC1	> 100000	>400	>400	122000	>50	>50	–	–	–	–	–
CN1CCN(C2=Nc3ccccc3Nc3nn(C)nc32)CC1	1420	25	25	> 1000	–	5	–	–	>50	–	–
CN1CCN(C2=Nc3cc(Cl)c(Cl)cc3Nc3ncccc32)CC1	–	50	100	–	–	–	9200	–	–	–	–
CN1CCN(C2=Nc3cc(Cl)ccc3Nc3nn(C)nc32)CC1	–	12.5	6	–	>10	4	210	2600	–	–	–
CN1CCN(C2=Nc3cc(F)ccc3Nc3ncn(C)c32)CC1	> 10000	100	25	> 1000	40	>20	–	–	–	–	–
CCn1nc2c(n1)C(N1CCN(C)CC1)=Nc1cc(Cl)ccc1N2	67	12.5	12.5	2400	>5	5	–	–	–	–	–
CN1CCN(C2=Nc3cc(Cl)ccc3Nc3ccccc32)CC1 [CLOZAPINE]	–	100	50	–	–	30	–	–	–	–	40
Cc1cc2c(s1)Nc1ccc(F)cc1N=C2N1CCN(C)CC1 [FLUMEZAPINE]	–	6.25	1.6	80	10	5	–	–	–	–	–
